The target in one assay is Plasmepsin II (Plasmodium falciparum, UniProt P46925). The assay can be described thus: Inhibitory activity against protease plasmepsin-2 (Plm II) of Plasmodium falciparum. The method, boiled down:
(§1)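 Plm II: 3 nM pro-enzyme, pro-sequence cleaved by 40 min room-temperature preincubation; Plm I amount matched to similar activity. Buffer 100 mM sodium acetate pH 4.5, 10% glycerol, 0.01% Tween 20. Inhibitor (up to 1500 nM Plm I, 2500 nM Plm II; 1% DMSO final), then 3 μM FRET substrate; fluorescence over 10 min. Competitive Langmuir IC50 converted to Ki via Michaelis–Menten Km.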

For another assay, the target named is Plasmepsin I (Plasmodium falciparum, UniProt P39898). The assay can be described thus: Inhibitory activity against protease plasmepsin-1 (Plm I) of Plasmodium falciparum. An outline of the steps: as §1
Plasmepsin I, sequence (P39898 whole entry): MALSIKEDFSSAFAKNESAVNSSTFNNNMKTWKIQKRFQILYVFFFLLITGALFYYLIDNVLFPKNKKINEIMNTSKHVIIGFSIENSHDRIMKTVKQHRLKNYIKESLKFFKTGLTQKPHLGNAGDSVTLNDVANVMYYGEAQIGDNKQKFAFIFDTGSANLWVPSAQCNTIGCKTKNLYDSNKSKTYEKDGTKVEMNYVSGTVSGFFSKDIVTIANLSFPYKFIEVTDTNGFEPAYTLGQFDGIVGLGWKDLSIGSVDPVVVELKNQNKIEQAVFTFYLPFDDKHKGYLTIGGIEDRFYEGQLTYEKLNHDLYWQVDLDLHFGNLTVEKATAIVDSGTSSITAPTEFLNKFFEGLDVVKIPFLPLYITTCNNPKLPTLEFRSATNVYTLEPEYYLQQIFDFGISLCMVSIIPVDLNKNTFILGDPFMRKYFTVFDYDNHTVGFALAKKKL
Assay [1] deals with T1, Cathepsin D (Homo sapiens, UniProt P07339). The assay can be described thus: Inhibitory activity against human Cathepsin D; Range. An outline of the steps: (§2)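 Human liver Cat D, 50 ng/mL pro-form, activated 20 min at 37 °C in 100 mM sodium acetate pH 4.5, 10% glycerol, 0.01% Tween 20. Inhibitor (tested up to 2000 nM, final DMSO 1%) added before 3 μM DABCYL-Glu-Arg-Nle-Phe-Leu-Ser-Phe-Pro-EDANS. Fluorescence rise followed 10 min. IC50 from Langmuir fit assuming competitive inhibition; Ki = IC50/(1+[S]/Km).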
T1 sequence (P07339 65-162 limits assumed): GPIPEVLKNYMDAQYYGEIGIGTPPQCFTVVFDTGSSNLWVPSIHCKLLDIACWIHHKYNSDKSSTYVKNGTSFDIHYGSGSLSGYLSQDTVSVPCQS
T1 sequence (P07339 169-412 limits assumed): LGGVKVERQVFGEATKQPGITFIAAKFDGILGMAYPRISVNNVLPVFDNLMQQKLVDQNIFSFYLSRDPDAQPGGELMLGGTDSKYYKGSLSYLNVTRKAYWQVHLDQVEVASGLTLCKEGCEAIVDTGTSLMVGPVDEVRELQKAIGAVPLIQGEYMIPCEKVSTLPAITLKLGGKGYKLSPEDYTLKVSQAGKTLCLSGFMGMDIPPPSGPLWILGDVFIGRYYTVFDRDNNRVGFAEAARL

Assay [2] concerns Plasmodium falciparum. The assay can be described thus: In vitro percent inhibition of Plasmodium falciparum 3D7 in human erythrocyte at 5 uM. It is filed as functional. An outline of the steps:
(§3)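 Synchronous P. falciparum 3D7 early trophozoites (~1% haematocrit, 1% parasitaemia) in human erythrocytes, labelled with [3H]hypoxanthine 10 μCi mL⁻¹; compound added (1–5 μM final, DMSO up to 1% v/v), 30 h at 37 °C in gassed boxes to schizont stage. Filter-harvested, β-counted; radioactivity relative to DMSO-only wells; four independent experiments per concentration.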

The target in assay [3] is T1, Cathepsin D. The assay can be described thus: Inhibitory activity against human cathepsin D. The method, boiled down: as §2
Assay [4] deals with Plasmodium falciparum. The assay can be described thus: Percent inhibition for Plasmodium falciparum at 5 uM. In kind it is functional. An outline of the steps: as §3

Some results are limits rather than exact numbers.

Plasmepsin II, sequence (P46925 whole entry): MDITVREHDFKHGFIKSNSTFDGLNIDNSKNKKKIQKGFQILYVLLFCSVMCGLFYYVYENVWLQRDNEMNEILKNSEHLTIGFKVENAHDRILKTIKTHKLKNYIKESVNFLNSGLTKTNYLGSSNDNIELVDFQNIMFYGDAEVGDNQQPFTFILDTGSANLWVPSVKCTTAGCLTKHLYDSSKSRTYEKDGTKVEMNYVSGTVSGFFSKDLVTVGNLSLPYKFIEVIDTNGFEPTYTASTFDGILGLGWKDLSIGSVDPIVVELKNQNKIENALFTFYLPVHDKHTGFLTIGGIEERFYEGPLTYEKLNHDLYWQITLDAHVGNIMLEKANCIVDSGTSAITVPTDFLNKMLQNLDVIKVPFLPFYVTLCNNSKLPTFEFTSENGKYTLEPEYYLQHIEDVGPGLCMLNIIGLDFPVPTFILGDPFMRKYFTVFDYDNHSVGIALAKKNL

In turn, `CNC(=O)[C@@H](NC(=O)[C@H](OCc1ccccc1)[C@H](O)[C@@H](O)[C@@H](OCc1ccccc1)C(=O)N[C@H](C(=O)NC)C(C)C)C(C)C` returned a Ki on Plasmepsin II of 3800 nM.
Turning to `C=CCO[C@@H](CN[C@H]1c2ccccc2C[C@H]1O)[C@H](O)[C@@H](O)[C@@H](OCC=C)C(=O)N[C@H]1c2ccccc2C[C@H]1O`, the Ki at Plasmepsin I is above 1500 nM; on Cathepsin D [1] it was above 2000 nM; on Plasmepsin II, above 2500 nM. Further, the inhibition at 5 µM in the assay on Plasmodium falciparum [2] was 50%.
`CC(C)[C@H](NC(=O)CCc1c[nH]c2ccccc12)C(=O)N[C@@H](Cc1ccccc1)[C@@H](O)CN[C@@H](Cc1ccc(-c2ccccc2)cc1)C(N)=O`: the Ki at Plasmepsin I was 2.6 nM; at Cathepsin D [3], 30 nM; on Plasmepsin II, 11 nM. Moreover, in the assay with Plasmodium falciparum [4], the inhibition at 5 µM worked out at 56%.
Consider `CC(=O)c1ccc(/C=C/CO[C@@H](C(=O)N[C@H]2c3ccccc3C[C@H]2O)[C@H](O)[C@@H](O)[C@@H](OC/C=C/c2ccc(C(C)=O)cc2)C(=O)N[C@H]2c3ccccc3C[C@H]2O)cc1`, for which the results for the Ki on Plasmepsin I, on Cathepsin D [3] and on Plasmepsin II were 0.8 nM, above 2000 nM and 6 nM, respectively. In the assay with Plasmodium falciparum [2], this compound came in with an inhibition at 5 µM of 78%.
Turning to `C=CCO[C@@H](C(=O)N[C@H](C(=O)NC)C(C)C)[C@H](O)[C@@H](O)[C@@H](OCC=C)C(=O)N[C@H](C(=O)NC)C(C)C`, affinity on Plasmepsin II was put at a Ki of 4100 nM.
As to `C[Si](C)(C)C#C/C=C/CO[C@@H](C(=O)N[C@H]1c2ccccc2C[C@H]1O)[C@H](O)[C@@H](O)[C@@H](OC/C=C/C#C[Si](C)(C)C)C(=O)N[C@H]1c2ccccc2C[C@H]1O`, the results for the Ki at Plasmepsin I, at Cathepsin D [3] and at Plasmepsin II were 37 nM, above 2000 nM and 130 nM, respectively.
With `C=CCO[C@@H](C(=O)N[C@H]1c2ccccc2C[C@H]1O)[C@H](O)[C@@H](O)[C@@H](OCC=C)C(=O)N[C@H]1c2ccccc2C[C@H]1O`, the Ki at Plasmepsin I is 163 nM; on Cathepsin D [3] it was above 2000 nM; on Plasmepsin II, 96 nM. The compound further registered an inhibition at 5 µM with Plasmodium falciparum [2] of 0%.
As to `O=C(N[C@H]1c2ccccc2C[C@H]1O)[C@H](OC/C=C/Br)[C@H](O)[C@@H](O)[C@@H](OC/C=C/Br)C(=O)N[C@H]1c2ccccc2C[C@H]1O`, the Ki on Plasmepsin I was 27 nM; on Cathepsin D [3] it was above 2000 nM; at Plasmepsin II, 47 nM.
On the same counts, the results for `O=C(N[C@H]1c2ccccc2C[C@H]1O)[C@H](OC/C=C/c1ccccc1)[C@H](O)[C@@H](O)[C@@H](OC/C=C/c1ccccc1)C(=O)N[C@H]1c2ccccc2C[C@H]1O` are 1.4 nM, above 2000 nM and 29 nM.
Consider `Cc1noc(C)c1/C=C/CO[C@@H](C(=O)N[C@H]1c2ccccc2C[C@H]1O)[C@H](O)[C@@H](O)[C@@H](OC/C=C/c1c(C)noc1C)C(=O)N[C@H]1c2ccccc2C[C@H]1O`, for which the Ki at Plasmepsin I is 23 nM; at Cathepsin D [3], above 2000 nM; at Plasmepsin II it was 181 nM.
Consider `COc1ncc(/C=C/CO[C@@H](C(=O)N[C@H]2c3ccccc3C[C@H]2O)[C@H](O)[C@@H](O)[C@@H](OC/C=C/c2cnc(OC)nc2OC)C(=O)N[C@H]2c3ccccc3C[C@H]2O)c(OC)n1`, for which the Ki is 8.4 nM at Plasmepsin I, above 2000 nM on Cathepsin D [3] and 13 nM on Plasmepsin II. In the assay on Plasmodium falciparum [2], this compound displayed an inhibition at 5 µM of 2%.
For the compound `O=C(N[C@H]1c2ccccc2C[C@H]1O)[C@H](OCc1ccccc1)[C@H](O)[C@@H](O)[C@@H](OCc1ccccc1)C(=O)N[C@H]1c2ccccc2C[C@H]1O`, the Ki on Plasmepsin I was 25 nM; on Cathepsin D [3] it was above 2000 nM; on Plasmepsin II, 85 nM.
As for `O=C(N[C@H]1c2ccccc2C[C@H]1O)[C@H](OC/C=C/C#Cc1ccccc1)[C@H](O)[C@@H](O)[C@@H](OC/C=C/C#Cc1ccccc1)C(=O)N[C@H]1c2ccccc2C[C@H]1O`, the Ki on Plasmepsin I was 7.2 nM; on Cathepsin D [3] it was above 2000 nM; at Plasmepsin II, 41 nM.
Consider `COC(=O)/C=C/C=C/CO[C@@H](C(=O)N[C@H]1c2ccccc2C[C@H]1O)[C@H](O)[C@@H](O)[C@@H](OC/C=C/C=C/C(=O)OC)C(=O)N[C@H]1c2ccccc2C[C@H]1O`, for which the figures for the inhibition constant (Ki) at Plasmepsin I, at Cathepsin D [3] and at Plasmepsin II were 3.7 nM, above 2000 nM and 8.9 nM, respectively. For the same compound, the inhibition at 5 µM with Plasmodium falciparum [2] worked out at 51%.
Take `Cc1ccc(/C=C/CO[C@@H](C(=O)N[C@H]2c3ccccc3C[C@H]2O)[C@H](O)[C@@H](O)[C@@H](OC/C=C/c2ccc(C)cc2)C(=O)N[C@H]2c3ccccc3C[C@H]2O)cc1`: the Ki is 5.8 nM at Plasmepsin I, above 2000 nM on Cathepsin D [3] and 129 nM on Plasmepsin II.
Take `C#C/C=C/CO[C@@H](C(=O)N[C@H]1c2ccccc2C[C@H]1O)[C@H](O)[C@@H](O)[C@@H](OC/C=C/C#C)C(=O)N[C@H]1c2ccccc2C[C@H]1O`: the Ki at Plasmepsin I is 32 nM; on Cathepsin D [3], above 2000 nM; on Plasmepsin II, 37 nM.
As to `O=C(N[C@H]1c2ccccc2C[C@H]1O)[C@H](OC/C=C/c1ccc2c(c1)OCO2)[C@H](O)[C@@H](O)[C@@H](OC/C=C/c1ccc2c(c1)OCO2)C(=O)N[C@H]1c2ccccc2C[C@H]1O`, the Ki on Plasmepsin I is 0.5 nM; on Cathepsin D [3] it was above 2000 nM; on Plasmepsin II, 14 nM. This compound also displayed an inhibition at 5 µM in the assay with Plasmodium falciparum [2] of 61%.
As for `O=C(N[C@H]1c2ccccc2C[C@H]1O)[C@H](OC/C=C/c1ccc(F)cc1)[C@H](O)[C@@H](O)[C@@H](OC/C=C/c1ccc(F)cc1)C(=O)N[C@H]1c2ccccc2C[C@H]1O`, the results for the Ki on Plasmepsin I, at Cathepsin D [3] and on Plasmepsin II were 2.5 nM, above 2000 nM and 59 nM, respectively.
`O=C(N[C@H]1c2ccccc2C[C@H]1O)[C@H](OC/C=C/C=C/c1ccccc1)[C@H](O)[C@@H](O)[C@@H](OC/C=C/C=C/c1ccccc1)C(=O)N[C@H]1c2ccccc2C[C@H]1O`: the Ki at Plasmepsin I is 4.4 nM; on Cathepsin D [3], above 2000 nM; on Plasmepsin II, 15 nM.
Taken in the same sequence, the figures for `O=C(N[C@H]1c2ccccc2C[C@H]1O)[C@H](OC/C=C/c1ccsc1)[C@H](O)[C@@H](O)[C@@H](OC/C=C/c1ccsc1)C(=O)N[C@H]1c2ccccc2C[C@H]1O` were 1.3 nM, above 2000 nM and 15 nM.

For the origin of these results see ChEMBL document CHEMBL1139453, “Potent inhibitors of the Plasmodium falciparum enzymes plasmepsin I and II devoid of cathepsin D inhibitory activity” (J Med Chem, 2004).
